Published values gathered from unrelated publications.
Protocols differ between the studies behind these lines.
Effect on: cell growth or viability

O=C(NCCc1ccccc1)Nc1nc2cc(-c3ccc4ncn(CCN5CCOCC5)c(=O)c4c3)ccc2s1  IC50 (NCI-H1975; MTT; 72 h): 3.2 µM
c1ccc(Oc2ccc(Nc3c4c(nc5ccccc35)CCC4)cc2)cc1  IC50 (HEK293; resazurin; 72 h): 11.2 µM
COc1ccc(NC(=O)Nc2nc3cc(-c4ccc5ncn(CCN6CCOCC6)c(=O)c5c4)ccc3s2)cc1  IC50 (NCI-H1975; MTT; 72 h): > 20 µM
CCCCC(=O)Nc1ccc(-c2ccc3ncn(CCC)c(=O)c3c2)cc1F  IC50 (NCI-H1975; CCK-8; 72 h): 1.68 µM
O=C(NCc1ccccc1)Nc1nc2cc(-c3ccc4ncn(Cc5ccccc5)c(=O)c4c3)ccc2s1  IC50 (NCI-H1975; MTT; 72 h): > 20 µM
CCCCCC(=O)Nc1ccc(-c2ccc3ncn(CCC)c(=O)c3c2)cn1  IC50 (NCI-H1975; CCK-8; 72 h): 0.074 µM
COc1cccc2c1C(=O)c1c(O)c3c(c(O)c1C2=O)C[C@@](O)(C(=O)CO)C[C@@H]3O[C@H]1C[C@H](N)[C@H](O)[C@H](C)O1  IC50 (Pfeiffer; 96 h): 0.0907 µM
CCCCC(=O)Nc1ccc(-c2ccc3ncn(CC4CC4)c(=O)c3c2)cn1  IC50 (NCI-H1975; CCK-8; 72 h): 0.079 µM
CN(C)CCn1cnc2ccc(-c3ccc4sc(NC(=O)Nc5ccc(F)cc5)nc4c3)cc2c1=O  IC50 (NCI-H1975; MTT; 72 h): 1.39 µM
CCCn1cnc2ccc(-c3ccc(N4CCC(C)CC4=O)nc3)cc2c1=O (centres unmarked)  IC50 (NCI-H1975; CCK-8; 72 h): > 10 µM
Nc1nnc(-c2ccccc2O)cc1N1CC2CCC(C1)N2c1ccnc(F)c1  IC50 (HCC515; ATP luminescence; 7 days): > 1 µM
CCCCn1cnc2ccc(-c3ccc(NC(=O)Nc4ccc(Cl)cc4)nc3)cc2c1=O  IC50 (NCI-H1975; CCK-8; 72 h): 2.55 µM
Nc1ccn([C@@H]2O[C@H](CO)[C@@H](O)C2(F)F)c(=O)n1  IC50 (HEK293; MTT; 24 h): 24.2 µg/mL
Cc1cnc(Nc2ccc(OCCN3CCCC3)cc2)nc1Nc1cccc(S(=O)(=O)NC(C)(C)C)c1  IC50 (SET-2; CCK-8): 1.01 µM
O=C(Nc1ccc(Cl)cc1)Nc1nc2cc(-c3ccc4ncn(CCN5CCOCC5)c(=O)c4c3)ccc2s1  IC50 (NCI-H1975; MTT; 72 h): > 20 µM
Cc1ncsc1-c1ccc(CNC(=O)[C@@H]2C[C@@H](O)CN2C(=O)[C@@H](NC(=O)C2(F)CC2)C(C)(C)C)c(OCCOc2ccc(CN3CCN(c4cc(-c5ccccc5O)nnc4N)CC3)cc2)c1  IC50 (HCC515; ATP luminescence; 7 days): 0.261 µM
COc1cc(C2C3=C(COC3=O)N(CCO)c3cc4c(cc32)CCC4)cc(OC)c1OC (centres unmarked)  IC50 (HEK293; ATP luminescence; 48 h): 1.55 µM
COc1ccc(C[C@H](N)C(=O)N[C@H]2[C@@H](O)[C@H](n3cnc4c(N(C)C)ncnc43)O[C@@H]2CO)cc1  IC50 (HEK293; resazurin; 72 h): 0.72 µM
O=C(Nc1ccc(Cl)cc1)Nc1nc2cc(-c3ccc4ncn(Cc5ccccc5)c(=O)c4c3)ccc2s1  IC50 (NCI-H1975; MTT; 72 h): > 20 µM
CCCn1cnc2ccc(-c3ccc(NC(=O)CNCC)nc3)cc2c1=O  IC50 (NCI-H1975; CCK-8; 72 h): 8.79 µM
